From ChEMBL document CHEMBL3393024, “Multidrug resistance-reversal effects of resin glycosides from Dichondra repens” (Bioorg Med Chem Lett, 2015)

Assays:
[1] = Cytotoxicity against human KB/VCR cells at 25 uM after 72 hrs by SRB method; format: functional
Summary of the method: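 Test sample was given alone at 25 µM, and cytotoxicity was expressed as percent inhibition ratio.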

[2] = Resistance factor, ratio of vincristine IC50 to vincristine IC50 in presence of compound for human KB/VCR cells; format: functional
Summary of the method: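 Vincristine was serially diluted from 0.125 to 1 µM and tested with or without 25 µM test sample. Resistance factor is the vincristine IC50 alone divided by the vincristine IC50 with sample.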

[3] = Cytotoxicity against human KB/VCR cells after 72 hrs by SRB method; format: functional, cell-based
[4] = Cytotoxicity against human KB/VCR cells at 10 uM after 72 hrs by SRB method; format: functional

CCCCC[C@@H](CCCCCCC[C@H](O)CC(=O)O)O[C@@H]1O[C@H](CO[C@@H]2O[C@@H](C)[C@H](O)[C@@H](O)[C@H]2OC(=O)[C@H](C)[C@@H](C)O)[C@@H](O)[C@H](O)[C@H]1O[C@@H]1O[C@H](CO)[C@@H](O[C@@H]2O[C@@H](C)[C@H](O)[C@@H](OC(=O)[C@H](C)[C@@H](C)O)[C@H]2O)[C@H](O)[C@H]1O
inhibition at 25 µM [1]: 0.83% | Ratio IC50 [2]: 1.32

CCCCC[C@H](O)CCCCCCCC(=O)O[C@H]1[C@H](O[C@H]2C(O)O[C@H](COC(C)=O)[C@@H](O)[C@@H]2O)O[C@@H](C)[C@@H](OC(=O)[C@H](C)[C@@H](C)O)[C@H]1O[C@@H]1O[C@@H](C)[C@H](O)[C@@H](O)[C@H]1O (some centres not stated)
inhibition at 25 µM [1]: 0.85% | Ratio IC50 [2]: 1.36

CC[C@]1(O)C[C@H]2CN(CCc3c([nH]c4ccccc34)[C@@](C(=O)OC)(c3cc4c(cc3OC)N(C=O)[C@H]3[C@@](O)(C(=O)OC)[C@H](OC(C)=O)[C@]5(CC)C=CCN6CC[C@]43[C@@H]65)C2)C1 [VINCRISTINE]
IC50 [3]: 570 nM

CCC[C@H](O)CCCCCCCCCC(=O)O[C@H]1[C@H](O[C@H]2C(O)O[C@H](CO)[C@@H](O)[C@@H]2O)O[C@@H](C)[C@@H](OC(=O)[C@H](C)[C@@H](C)O)[C@H]1O[C@@H]1O[C@@H](C)[C@H](O)[C@@H](O)[C@H]1O (some centres not stated)
inhibition at 25 µM [1]: 1.64% | Ratio IC50 [2]: 1.03

CCCCC[C@@H](CCCCCCCCCC(=O)O)O[C@@H]1O[C@H](CO[C@@H]2O[C@@H](C)[C@H](O)[C@@H](O)[C@H]2OC(=O)[C@H](C)[C@@H](C)O)[C@@H](O)[C@H](O)[C@H]1O[C@@H]1O[C@H](CO)[C@@H](O[C@@H]2O[C@@H](C)[C@H](O)[C@@H](OC(=O)[C@H](C)[C@@H](C)O)[C@H]2O)[C@H](O)[C@H]1O
inhibition at 25 µM [1]: 2.52% | Ratio IC50 [2]: 1.19

CCCCC[C@H](O)CCCCCCCCCC(=O)O[C@H]1[C@H](O[C@H]2C(O)O[C@H](CO)[C@@H](O)[C@@H]2O)O[C@@H](C)[C@H](OC(=O)[C@H](C)[C@@H](C)O)[C@H]1O[C@@H]1O[C@@H](C)[C@H](O)[C@@H](O)[C@H]1O (some centres not stated)
inhibition at 25 µM [1]: 1.35% | Ratio IC50 [2]: 1.78

COc1ccc(CCN(C)CCCC(C#N)(c2ccc(OC)c(OC)c2)C(C)C)cc1OC (configuration not stated)
inhibition at 10 µM [4]: 0.45%
